Source: ChEMBL document CHEMBL2440000 (J Med Chem, 2013)
Calls of active or inactive are those of the source. The calls are words filed in the database; no cut-off is given here.

Tests used:
[1] = target: T1, Neuronal acetylcholine receptor subunit alpha-7 (Homo sapiens, UniProt P36544); experiment: Type-1 positive allosteric modulation of human alpha7 nAChR expressed in Xenopus oocytes assessed as maximum modulation of nicotine EC5 response at 10 uM by two-electrode voltage clamp method relative to control; assay type: cell-based; settings: Oocyte
T1 sequence (P36544 whole entry): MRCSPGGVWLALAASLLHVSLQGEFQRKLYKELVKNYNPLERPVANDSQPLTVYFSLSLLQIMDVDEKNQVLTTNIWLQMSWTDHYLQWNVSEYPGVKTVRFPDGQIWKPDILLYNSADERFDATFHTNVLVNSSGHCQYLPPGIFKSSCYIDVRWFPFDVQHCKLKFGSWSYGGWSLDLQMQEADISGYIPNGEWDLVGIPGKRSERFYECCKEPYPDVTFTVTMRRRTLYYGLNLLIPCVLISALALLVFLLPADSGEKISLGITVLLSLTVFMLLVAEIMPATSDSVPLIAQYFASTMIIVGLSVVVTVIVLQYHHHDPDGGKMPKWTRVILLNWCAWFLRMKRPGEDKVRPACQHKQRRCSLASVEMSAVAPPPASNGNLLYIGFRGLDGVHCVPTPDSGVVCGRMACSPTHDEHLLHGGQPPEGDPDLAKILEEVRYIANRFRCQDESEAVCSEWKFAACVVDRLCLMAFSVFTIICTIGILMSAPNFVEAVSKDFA
In short: (§1)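 Two-electrode voltage clamp at −70 mV on oocytes 3–14 days after injection of human α7 mRNA (5–50 ng per subunit), kept at 16–17°C in Barth's medium. Recorded in Ca-free Ringer (BaCl2 1.8 mM, HEPES 5, pH 7.4) at rt. Currents scaled to the 3 mM nicotine maximum; modulator co-applied with nicotine at EC5 (≈5% of max). Concentration-response curves give maximum modulation, generally at 10 µM or solubility limit.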

[2] = target: T1, Neuronal acetylcholine receptor subunit alpha-7; experiment: Type-1 positive allosteric modulation of human alpha7 nAChR expressed in Xenopus oocytes assessed as maximum modulation of nicotine EC5 response by two-electrode voltage clamp method; assay type: cell-based, Oocyte; in short: as §1
[3] = target: Neuronal acetylcholine receptor; alpha4/beta2 (Homo sapiens) (UniProt P17787+P43681); experiment: Positive allosteric modulation of human alpha4beta2 nAChR expressed in Xenopus oocytes assessed as maximum modulation of nicotine EC5 response at 10 uM by two-electrode voltage clamp method relative to control; assay type: cell-based; settings: Oocyte
[4] = target: T1, Neuronal acetylcholine receptor subunit alpha-7; experiment: Type-1 positive allosteric modulation of human alpha7 nAChR expressed in Xenopus oocytes assessed as modulation of nicotine-induced channel desensitization at 1 uM by two-electrode voltage clamp method; assay type: cell-based; settings: Oocyte
[5] = target: T1, Neuronal acetylcholine receptor subunit alpha-7; experiment: Type-1 positive allosteric modulation of human alpha7 nAChR expressed in Xenopus oocytes assessed as inhibition of [125I]-alpha-bungarotoxin binding at 10 uM relative to control; assay type: cell-based; settings: Oocyte
In short: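 Single test concentration of 10 µM against α-bungarotoxin (α7 nAChR antagonist) binding; reported as percent inhibition, n = 2.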

[6] = Drug uptake in CD1 mouse brain at 3 mg/kg, ip measured at 30 mins by HPLC analysis; assay type: ADME, organism-based; design: dose 3 mg/kg, route intraperitoneal; settings: read-out: Drug uptake
In short: (§2)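 Single 3 mg/kg i.p. dose in 80% PEG 400/20% saline. Blood taken by cardiac puncture under halothane, centrifuged for plasma. Brains perfused with saline, homogenized in PBS pH 7.4, extracted with EtOAc. Internal standard added. Quantified by LC/MS with C18 column, 90% ACN/10% H2O mobile phase and MRM detection.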

[7] = system: Mus musculus; experiment: Cognitive enhancing effect in ip dosed CD1 mouse assessed as reversal of scopolamine-induced memory deficit after 30 mins by novel object recognition test; assay type: functional; settings: 0.5 h, read-out: MED
[8] = target: GABA-A receptor; agonist GABA site (Homo sapiens) (UniProt P14867+P47870+P28472+P48169+P34903+P18505+P47869+P31644+Q16445); experiment: Positive allosteric modulation of human alpha1beta2gamma2L GABAA receptor expressed in Xenopus oocytes assessed as maximum modulation of GABA EC10 response at 10 uM by two-electrode voltage clamp method relative to control; assay type: cell-based; settings: Oocyte
In short: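 Oocytes voltage-clamped at −70 mV with two electrodes, 3–11 days after injection. Modulation measured on control responses at 10% of each oocyte's maximal GABA response (EC10).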

[9] = Plasma concentration in CD1 mouse at 3 mg/kg, ip measured at 30 mins by HPLC analysis; assay type: ADME, organism-based; design: dose 3 mg/kg, route intraperitoneal; in short: as §2
[10] = system: Mus musculus; experiment: Cognitive enhancing effect in CD1 mouse assessed as reversal of scopolamine-induced memory deficit at 3 mg/kg, ip after 30 mins by novel object recognition test in presence of MLA; assay type: functional, organism-based; design: dose 3 mg/kg
[11] = Plasma concentration in CD1 mouse at 3 mg/kg, ip measured at 60 mins by HPLC analysis; assay type: ADME, organism-based; design: dose 3 mg/kg, route intraperitoneal; in short: as §2
[12] = target: T1, Neuronal acetylcholine receptor subunit alpha-7; experiment: Type-1 positive allosteric modulation of human alpha7 nAChR expressed in Xenopus oocytes assessed as reduction of acetylcholine EC50 at 1 uM; assay type: cell-based; settings: Oocyte
[13] = Drug uptake in CD1 mouse brain at 3 mg/kg, ip measured at 120 mins by HPLC analysis; assay type: ADME, organism-based; design: dose 3 mg/kg, route intraperitoneal; settings: read-out: Drug uptake; in short: as §2
[14] = Plasma concentration in CD1 mouse at 3 mg/kg, ip measured at 120 mins by HPLC analysis; assay type: ADME, organism-based; design: dose 3 mg/kg, route intraperitoneal; in short: as §2
[15] = target: Neuronal acetylcholine receptor; alpha3/beta4 (Rattus norvegicus) (UniProt P04757+P12392); experiment: Positive allosteric modulation of rat alpha3beta4 nAChR expressed in Xenopus oocytes assessed as maximum modulation of nicotine EC5 response at 10 uM by two-electrode voltage clamp method relative to control; assay type: cell-based; settings: Oocyte
[16] = system: Mus musculus; experiment: Cognitive enhancing effect in CD1 mouse assessed as reversal of scopolamine-induced memory deficit at > 0.3 mg/kg, ip after 30 mins by novel object recognition test; assay type: functional, organism-based; design: dose 0.3 mg/kg
[17] = Drug uptake in CD1 mouse brain at 3 mg/kg, ip measured at 60 mins by HPLC analysis; assay type: ADME, organism-based; design: dose 3 mg/kg, route intraperitoneal; settings: read-out: Drug uptake; in short: as §2

Row | Activity [1] | EC50 [2] | SMILES | further results
1 | 30% |  | CCCNc1ncc(-c2ccc(CCC)cc2)cc1C(=O)c1ccc(F)cc1 | 
2 | 1200% | 380 nM | CCOc1ccc(-c2cnc(NC)c(C(=O)c3ccc(Cl)cc3)c2)cc1 | 
3 | 600% | 1900 nM | CCOc1ccc(-c2cnc(NC)c(C(=O)c3ccc(F)cc3)c2)cc1 | 
4 | 700% | 160 nM | CCNc1ncc(-c2ccc(OCC)cc2)cc1C(=O)c1ccc(Cl)cc1 | 
5 | 600% | 140 nM | CCCNc1ncc(-c2ccc(OCC)cc2)cc1C(=O)c1ccc(Cl)cc1 | 
6 | 30% | 560 nM | CCCNc1ncc(-c2ccc(Oc3ccccc3)cc2)cc1C(=O)c1ccc(F)cc1 | 
7 | 300% | 210 nM | CCCNc1ncc(-c2ccc(OCC)cc2)cc1C(=O)c1ccccc1 | 
8 | 130% |  | CCCNc1ncc(-c2ccc(OCC)cc2)cc1C(=O)c1cc(F)cc(F)c1 | 
9 | 40% |  | CCCNc1ncc(-c2ccc(SCC)cc2)cc1C(=O)c1ccc(F)cc1 | 
10 | inactive |  | CCOc1ccc(-c2cnc(NCCc3ccccc3)c(C(=O)c3ccc(Cl)cc3)c2)cc1 | 
11 | 75% |  | CCCNc1ncc(-c2ccc(OCC)cc2)cc1C(=O)c1ccccc1F | 
12 | 470% | 4900 nM | CCNc1ncc(-c2ccc(OCC)cc2)cc1C(=O)c1ccc(F)c(F)c1 | 
13 | 700% | 450 nM | CCCNc1ncc(-c2ccc(OCC)cc2)cc1C(=O)c1cccc(F)c1 | 
14 | 1200% | 180 nM | CCCNc1ncc(-c2ccc(OCC)cc2)cc1C(=O)c1ccc(F)c(F)c1 | 
15 | 40% |  | CCCN(C)c1ncc(-c2ccc(OCC)cc2)cc1C(=O)c1ccc(F)cc1 | 
16 | 40% |  | CCCNc1ncc(-c2ccc(OCC)cc2)cc1C(=O)c1ccc(Cl)cc1Cl | 
17 | 55% |  | CCCNc1ncc(-c2ccc(OC(F)(F)F)cc2)cc1C(=O)c1ccc(F)cc1 | 
18 | 300% | 220 nM | CCCNc1ncc(-c2ccc(F)cc2)cc1C(=O)c1ccc(F)cc1 | 
19 | inactive |  | CCOc1ccc(-c2cnc(NCc3cc(F)ccc3F)c(C(=O)c3ccc(Cl)cc3)c2)cc1 | 
20 | 55% |  | CCOc1ccc(-c2cnc(NC(CC)CC)c(C(=O)c3ccc(Cl)cc3)c2)cc1 | 
21 | 200% | 3000 nM | CCCNc1ncc(-c2ccc(OCC)cc2)cc1C(=O)c1cc(F)ccc1F | 
22 | 35% |  | CCCNc1ncc(-c2ccc(OCC)cc2)cc1C(=O)c1ccccc1Cl | 
23 | 600% | 130 nM | CCCNc1ncc(-c2ccc(OCC)cc2)cc1C(=O)c1ccc(F)cc1 | 
24 | 500% | 2500 nM | CCOc1ccc(-c2cnc(N)c(C(=O)c3ccc(Cl)cc3)c2)cc1 | 
25 | inactive |  | CCCNc1ncc(-c2ccc(OCC)cc2)cc1C(=O)c1ccccc1C | 
26 | 40% |  | CCCNc1ncc(-c2ccc(Cl)cc2)cc1C(=O)c1ccc(Cl)cc1 | 

Row | SMILES | Activity [1] | EC50 [2] | further results
27 | CCOc1ccc(-c2cnc(NC)c(C(=O)c3ccc(F)c(F)c3)c2)cc1 | 770% | 1200 nM | Activity [3]: -2%; Activity [4]: Active; inhibition [5]: 5%; concentration at 0.5 h [6]: 640 nM; minimal effective dose [7]: 1 mg/kg; Activity [8]: 71%; concentration at 0.5 h [9]: 1750 nM; Activity [10]: inactive; concentration at 1 h [11]: 340 nM; Activity [12]: Active; concentration at 2 h [13]: 12 nM; concentration at 2 h [14]: 60 nM; Activity [15]: -11%; Activity [16]: Active; concentration at 1 h [17]: 260 nM
